The nature of data set [1]: Drug uptake in rat brain at 10 mg/kg, po after 6 hrs. The format is ADME, organism-based. Also noted: dose 10 mg/kg, route oral. To be noted: read-out: Drug uptake. The method in brief:
(§1)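 Rat cassette-accelerated rapid screen, 10 mg/kg oral. Plasma exposure measured over 0–6 h. Brain drug concentration taken at 6 h. Brain/plasma ratio is brain over plasma drug concentration at 6 h.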

The target in data set [2] is cAMP and cAMP-inhibited cGMP 3',5'-cyclic phosphodiesterase 10A (Homo sapiens, UniProt Q9Y233). Nature of the data set: Inhibition of recombinant human PDE10A using [3H]cAMP as substrate by scintillation proximity assay. Summed up: (§2)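 Scintillation proximity assay with [³H]cAMP as substrate, measuring hydrolysis of cAMP to AMP by recombinant human PDEs 1–11. Ki values are means of at least two experiments.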
A general note: SPA uses beads or plates that emit light when radiolabelled molecules are held near them.

For another data set, the target named is Phosphodiesterase 6. In words: Inhibition of recombinant human PDE6 using [3H]cAMP as substrate by scintillation proximity assay. The format is protein assay. The method in brief: as §2
The target in data set [3] is T1, Phosphodiesterase 6 (Homo sapiens) (UniProt Q13956+P18545+P35913+O43924+P16499+P51160). Nature of the data set: Inhibition of recombinant human PDE6 using [3H]cAMP as substrate at 3.6 uM by scintillation proximity assay. It is filed as protein assay.
The nature of data set [4]: AUC (0 to 6 hrs) in rat at 10 mg/kg, po. Conditions: plasma. It is filed as ADME, organism-based. Also noted: time < 6 hr, dose 10 mg/kg, route oral. Summed up: as §1
Data set [5] relates to Rattus norvegicus. In words: Antipsychotic activity in CD rat assessed as inhibition of MK-801-induced hyperactivity at 30 mg/kg, po relative to control. The format is functional, organism-based. Also noted: dose 30 mg/kg. Summed up:
(§3)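 Male CD rats habituated to locomotor activity chambers 24 h before testing. On test day, MK-801 (0.3 mg/kg, sc) co-administered with PDE10 inhibitor (po), then rats placed in apparatus. Inhibition expressed as percent of activity in inhibitor + MK-801 group relative to vehicle + MK-801 group.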

Data set [6] in a line: Drug uptake in CD rat brain at 30 mg/kg, po after 1 hr. It is filed as ADME, organism-based. Also noted: dose 30 mg/kg, route oral. To be noted: read-out: Drug uptake.
Data set [7] concerns Rattus norvegicus. In words: Antipsychotic activity in CD rat assessed as inhibition of MK-801-induced hyperactivity at 10 mg/kg, po relative to control. It is filed as functional, organism-based. Also noted: dose 10 mg/kg. The method in brief: as §3
The target of data set [8] is T1, Phosphodiesterase 6 (Homo sapiens). Nature of the data set: Inhibition of recombinant human PDE6 using [3H]cAMP as substrate at 1 uM by scintillation proximity assay. It is filed as protein assay.

The text below walks through data of ChEMBL document CHEMBL1938329, “The discovery of potent, selective, and orally active pyrazoloquinolines as PDE10A inhibitors for the treatment of Schizophrenia” (Bioorg Med Chem Lett, 2012).

The structures appear in SMILES notation. Activity calls are given as the source filed them. The rule behind the calls is not given here.

cAMP and cAMP-inhibited cGMP 3',5'-cyclic phosphodiesterase 10A, sequence (Q9Y233 whole entry): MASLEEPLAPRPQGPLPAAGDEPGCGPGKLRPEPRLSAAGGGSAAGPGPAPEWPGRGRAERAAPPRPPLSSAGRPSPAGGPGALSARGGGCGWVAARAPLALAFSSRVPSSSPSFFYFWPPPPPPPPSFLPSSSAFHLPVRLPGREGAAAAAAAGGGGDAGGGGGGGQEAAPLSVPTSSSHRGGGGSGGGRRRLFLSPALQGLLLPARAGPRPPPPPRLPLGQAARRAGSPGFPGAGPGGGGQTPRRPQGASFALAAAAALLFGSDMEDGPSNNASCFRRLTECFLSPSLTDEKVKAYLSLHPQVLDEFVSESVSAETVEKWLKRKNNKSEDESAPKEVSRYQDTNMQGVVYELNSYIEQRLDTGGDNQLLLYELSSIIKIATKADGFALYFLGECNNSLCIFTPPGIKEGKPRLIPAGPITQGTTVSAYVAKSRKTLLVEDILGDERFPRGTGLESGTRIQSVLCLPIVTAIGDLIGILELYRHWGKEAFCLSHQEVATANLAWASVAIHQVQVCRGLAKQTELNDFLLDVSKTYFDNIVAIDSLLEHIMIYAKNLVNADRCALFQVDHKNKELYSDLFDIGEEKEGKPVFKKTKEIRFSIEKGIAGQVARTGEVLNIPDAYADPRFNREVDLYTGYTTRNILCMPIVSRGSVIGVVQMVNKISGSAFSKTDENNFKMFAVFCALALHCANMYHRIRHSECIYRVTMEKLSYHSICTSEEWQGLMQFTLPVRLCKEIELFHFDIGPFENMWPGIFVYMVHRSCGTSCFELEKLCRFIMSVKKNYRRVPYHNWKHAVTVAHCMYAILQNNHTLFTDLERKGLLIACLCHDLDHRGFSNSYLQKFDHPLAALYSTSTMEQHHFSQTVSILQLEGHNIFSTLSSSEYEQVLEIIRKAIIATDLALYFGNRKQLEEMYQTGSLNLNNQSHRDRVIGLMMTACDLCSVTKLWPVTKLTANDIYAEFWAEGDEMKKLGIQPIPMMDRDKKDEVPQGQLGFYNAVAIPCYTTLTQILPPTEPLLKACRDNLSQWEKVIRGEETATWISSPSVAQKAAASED

Broadly, the Ki is the equilibrium dissociation constant of an inhibitor or competing ligand from its target. Take `COc1cc(C)c2nc3[nH]nc(C)c3c(N3CCCC(CO)C3)c2c1` (racemic): the concentration at 6 h in data set [1] is less than 10 ng/g. The Ki in data set [2] worked out at 0.029 µM.

As for `COc1cc(C)c2nc3[nH]nc(C)c3c(N3CCC(NC(N)=O)CC3)c2c1`, the concentration at 6 h in data set [1] is less than 10 ng/g. In addition, the Ki in [2] is 0.027 µM.

Regarding `COc1cc(C)c2nc3[nH]nc(C)c3c(NCCc3ccncc3)c2c1`, the Ki at Phosphodiesterase 6 came out at 0.554 µM; in data set [2], 0.07 µM.

Consider `COc1cc(C)c2nc3[nH]nc(C)c3c(NCC3CCNCC3)c2c1`, for which the Ki amounted to 14.782 µM on Phosphodiesterase 6 and 0.015 µM in [2].

What is called inhibition is the drop in the measured response relative to a control, in per cent. Regarding `COc1cc(C)c2nc3[nH]nc(C)c3c(NC3CCNCC3)c2c1`, the inhibition in data set [3] amounted to 48%. For the same molecule, the Ki in data set [2] stood at 0.055 µM.

As to `COc1cc(C)c2nc3[nH]nc(C)c3c(N(C)C3CCOCC3)c2c1`, the Ki on Phosphodiesterase 6 came out at 7.383 µM; in data set [2], 0.041 µM.

As to `COc1cc(C)c2nc3[nH]nc(C)c3c(N3CCC(O)CC3)c2c1`, the concentration at 6 h in data set [1] is less than 10 ng/g. The Ki in data set [2] turned out to be 0.014 µM.

For the molecule `COc1cc(C)c2nc3[nH]nc(C)c3c(NCC3CCCCO3)c2c1` (stereo not drawn), the results for the Ki (on Phosphodiesterase 6; in data set [2]) were 0.843 µM and 0.13 µM, respectively.

Turning to `COc1cc(C)c2nc3[nH]nc(C)c3c(NCc3ccncc3)c2c1`, the Ki at Phosphodiesterase 6 came out at 0.211 µM; in data set [2] it was 0.0006 µM.

Consider `COc1cc(C)c2nc3[nH]nc(C)c3c(N3CCCCC3)c2c1`, for which the Ki in data set [2] stood at 0.363 µM.

Turning to `COc1cc(C)c2nc3[nH]nc(C)c3c(N3CCC(CN)CC3)c2c1`, in data set [2], the Ki stood at 0.0005 µM.

As a reminder, the AUC(0-t) is the area under the concentration-time curve up to a stated or last time point. Low values mean less exposure, high ones more exposure. Molecule `COc1cc(C)c2nc3[nH]nc(C)c3c(N3CCN(C(N)=O)[C@@H](C)C3)c2c1` showed an AUC(0-t) at 6 h in data set [4] of 9.5 µM·h. Moreover, the concentration at 6 h in data set [1] is less than 10 ng/g. In the data set with Rattus norvegicus [5], the inhibition result is “inactive”. Moreover, in [2], the Ki is 0.0033 µM. In addition, the concentration at 1 h in [6] stood at 27 ng/g.

For the molecule `COc1cc(C)c2nc3[nH]nc(C)c3c(N3CCC(N)CC3)c2c1`, the concentration at 6 h in data set [1] is less than 10 ng/g. For the same molecule, in data set [2], the Ki came out at 0.001 µM.

As for `COc1cc(C)c2nc3[nH]nc(C)c3c(N3CCCNCC3)c2c1`, the Ki in [2] was determined as 0.015 µM.

In data set [4], `COc1cc(C)c2nc3[nH]nc(C)c3c(OC3CCOCC3)c2c1` yielded an AUC(0-t) at 6 h of 10.6 µM·h. In addition, in the data set with Rattus norvegicus [7], the inhibition result was “inactive”. The inhibition in data set [8] was 30%. For the same molecule, the inhibition result in the data set with Rattus norvegicus [5] was “Active”. Also, in data set [2], the Ki is 0.0031 µM.
